Source: paper PMC6677593 (Molecular cancer therapeutics, 2019)
pIC50: −log10 of the molar value. Like-named read-outs stand apart in the source and are kept apart here.

Columns and labels:
[1] = target: T1, glucocorticoid receptor (GR) (Homo sapiens, UniProt P04150); experiment: GR antagonism assay; type: biochemical; details: read-out: antagonism to GR
T1 sequence (P04150 1-777): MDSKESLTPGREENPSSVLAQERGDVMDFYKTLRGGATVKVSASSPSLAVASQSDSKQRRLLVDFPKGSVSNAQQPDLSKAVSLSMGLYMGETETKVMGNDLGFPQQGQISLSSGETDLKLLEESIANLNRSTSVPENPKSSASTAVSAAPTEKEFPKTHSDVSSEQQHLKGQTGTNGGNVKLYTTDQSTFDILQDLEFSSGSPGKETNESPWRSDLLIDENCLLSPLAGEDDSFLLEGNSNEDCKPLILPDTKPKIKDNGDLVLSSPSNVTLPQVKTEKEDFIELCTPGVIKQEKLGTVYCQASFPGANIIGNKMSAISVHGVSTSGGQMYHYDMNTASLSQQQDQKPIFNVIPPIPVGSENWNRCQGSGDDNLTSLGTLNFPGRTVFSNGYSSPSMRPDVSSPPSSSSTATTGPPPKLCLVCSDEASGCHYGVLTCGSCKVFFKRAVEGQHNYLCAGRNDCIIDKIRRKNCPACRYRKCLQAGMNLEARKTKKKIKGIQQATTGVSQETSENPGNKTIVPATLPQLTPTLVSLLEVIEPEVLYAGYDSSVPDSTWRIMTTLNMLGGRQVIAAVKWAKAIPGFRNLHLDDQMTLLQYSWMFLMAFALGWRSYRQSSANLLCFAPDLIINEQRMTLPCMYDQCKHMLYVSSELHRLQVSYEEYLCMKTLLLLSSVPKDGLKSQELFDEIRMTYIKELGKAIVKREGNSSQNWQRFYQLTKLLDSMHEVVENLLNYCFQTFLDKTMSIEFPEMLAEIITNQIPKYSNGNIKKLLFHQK

[2] = tested on: STAT3-Luc reporter in BT-549 and MDA-MB-231 cells; experiment: STAT3-luc reporter gene assay; type: cell-based, Human; details: BT-549, EC359 50 nM pretreatment 1 h
Method in brief: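 MDA-MB-231 and BT-549 lines stably transduced with a STAT3-firefly luciferase reporter lentivirus were serum-starved for 24 h and pretreated with test compound (50 nM) for 1 h. They were then stimulated with LIF, CTF1, OSM or CNTF at indicated concentrations for 24 h. Lysates in passive lysis buffer were read by dual-luciferase luminescence; n=3.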

[3] = tested on: MDA-MB-231 and SUM-159 cells; experiment: Clonogenic survival assay; type: cell-based, Human; details: EC359 20 nM
[4] = tested on: ALDH+ (CSCs) and ALDH− (non CSCs) cells; experiment: Cell Titer-Glo viability of CSCs and non CSCs; type: cell-based, Human; details: 3 days
[5] = intraperitoneal and oral dosing
[6] = rats
CYP 2D6 = CYP 2D6 (Homo sapiens, UniProt P10635)
CYP 2D6, sequence (P10635 whole entry): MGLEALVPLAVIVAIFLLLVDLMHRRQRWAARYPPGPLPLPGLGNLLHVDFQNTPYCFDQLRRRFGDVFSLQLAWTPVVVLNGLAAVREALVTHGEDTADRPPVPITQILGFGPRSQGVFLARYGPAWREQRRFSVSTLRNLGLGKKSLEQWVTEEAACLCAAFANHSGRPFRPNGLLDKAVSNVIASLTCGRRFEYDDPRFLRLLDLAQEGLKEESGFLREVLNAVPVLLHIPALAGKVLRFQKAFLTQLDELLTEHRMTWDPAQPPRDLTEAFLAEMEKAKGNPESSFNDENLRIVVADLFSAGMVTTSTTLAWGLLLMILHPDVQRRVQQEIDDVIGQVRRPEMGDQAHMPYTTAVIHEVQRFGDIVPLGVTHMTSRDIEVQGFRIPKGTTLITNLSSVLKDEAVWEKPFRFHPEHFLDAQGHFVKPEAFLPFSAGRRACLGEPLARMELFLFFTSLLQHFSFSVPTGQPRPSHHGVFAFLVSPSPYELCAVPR

GR = target: T2, GR (Homo sapiens, UniProt P04150); experiment: In vitro steroid receptor binding assays; details: receptor binding studies (Fig. 1C)
T2 sequence (P04150 1-777): T1 sequence (P04150 1-777)

BT-549 cells = experiment: MTT cell viability assay on BT-549 cells; type: cell-based, Human; details: BT-549 model cells (Fig. 1B)
[7] = tested on: MDA-MB-231 xenograft tumors; experiment: MDA-MB-231 xenograft study; type: in vivo, athymic nude mice; details: 5 mg/kg/day s.c. 3 days/week
[8] = human
[9] = tested on: CSCs from MDA-MB-231 and BT-549 cells; experiment: Extreme limiting dilution assay; type: cell-based, Human; details: 10 days
Method in brief: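 ALDH+ CSCs were sorted by ALDEFLUOR flow cytometry and grown in supplemented MammoCult. They were seeded at 100, 50, 20, 10, 5 and 1 cells/well on ultra-low attachment plates with vehicle or test compound. After 10 days, wells with spheres were scored at each density, and stem cell frequency was estimated by ELDA analysis.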

TNBC PDX tumors = experiment: TNBC patient derived xenograft; type: in vivo, SCID mice; details: 10 mg/kg/day s.c. 3 days/week
[10] = tested on: TNBC cells (BT-549, SUM-159, MDA-MB-231, HCC1937, MDA-MB-468, HCC1806); experiment: MTT cell viability assay in TNBC cells; type: cell-based, Human; details: read-out: IC50, cell viability of TNBC cells, 5 days
[11] = tested on: MDA-MB-231 and BT-549 cells; details: 72 h
[12] = tested on: salmonella typhimurium strains TA98, TA100, TA1535, TA1537 and E.coli combo; experiment: Ames test; details: with and without metabolic activation, OECD guideline no.471
[13] = human; remark: listed apart in the source
Recombinant human LIF = Recombinant human LIF (Homo sapiens, UniProt P15018); experiment: Surface plasmon resonance; type: binding; details: SPR
Recombinant human LIF, sequence (P15018 23-202): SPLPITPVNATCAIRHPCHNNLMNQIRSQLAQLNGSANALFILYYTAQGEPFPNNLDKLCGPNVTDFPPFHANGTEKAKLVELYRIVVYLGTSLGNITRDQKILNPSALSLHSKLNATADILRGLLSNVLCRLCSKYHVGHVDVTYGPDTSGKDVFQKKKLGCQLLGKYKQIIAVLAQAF

[14] = human; remark: listed apart in the source
[15] = tested on: LIFR downstream signaling in MDA-MB-231 and BT-549 cells; experiment: Western blotting of LIFR downstream signaling; type: cell-based, Human
Method in brief: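 After 24 h serum starvation and 1 h pretreatment with test compound (100 nM), cells were stimulated for 10 min with LIF (MDA-MB-231, BT-549), or with OSM or CNTF at 10 ng (BT-549). For downstream kinases, cells were treated with 100 nM. Lysates were made in RIPA with protease/phosphatase inhibitors and blotted with ECL detection. p-STAT3 bands were quantified, normalized to total STAT3 and expressed as fold over control.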

[16] = tested on: MDA-MB-231 and BT-549 cells; experiment: Matrigel invasion chamber assay; type: cell-based, Human; details: EC359 25 nM, 22 h
[17] = tested on: MDA-MB-231 and BT-549 cells; experiment: Annexin V/PI staining; type: cell-based, Human

For `C#CC(F)(F)[C@]1(O)CC[C@H]2[C@@H]3CCC4=CC(=O)CCC4=C3[C@@H](c3ccc(C4CC4)cc3)C[C@@]21C` [EC330], the pIC50 [1] was 7.10.

For `C#CC(F)(F)[C@]1(O)CC[C@H]2[C@@H]3CCC4=CC(=O)CCC4=C3[C@@H](c3ccc(-c4c(C)cc(C)cc4C)cc3)C[C@@]21C` [EC359], the “LIF stimulated STAT3 reporter activity” value [2] was “inhibited”, the “OSM, CNTF and CTF1 mediated STAT3 activity” value [2] was “blocked” and the colony formation ability [3] was “significantly reduced”. For the same compound, the “viability of ALDH+ and ALDH− cells” value [4] was “similarly inhibited”, the “bioavailability (PK)” value [5] was “Good bioavailability” and the AUC0-inf ([6]; IV 5 mg/kg) was 15573.91 ng·h/mL. For the same compound, the AUC0-last ([6]; IV 5 mg/kg) was 15544.36 ng·h/mL, the T½ ([6]; IV 5 mg/kg) was 3.86 h and the “mean C0” value ([6]; IV 5 mg/kg) was 74669.11 ng/mL. The AUC0-inf ([6]; oral 10 mg/kg) was 3876.82 ng·h/mL, the AUC0-last ([6]; oral 10 mg/kg) was 3792.26 ng·h/mL and the Tmax ([6]; oral 10 mg/kg) was 2.67 h. The “mean Cmax” value ([6]; oral 10 mg/kg) was 919.50 ng/mL, the “CYP 2D6 inhibition” value (CYP 2D6) was “inhibits 2D6” and the “affinity to GR” value (GR) was “lack of affinity”. The “inhibitory activity in cell viability assay” value (BT-549 cells) was “significant inhibitory activity on par with EC330”, the “body weights of mice” value [7] was “remained unchanged” and the “proliferating cells (Ki-67 positive cells) in tumors” value [7] was “fewer proliferating cells”. The “tumor progression (tumor volume)” value [7] was “significantly reduced”, the “activation of STAT3 target genes in tumors” value ([7]; RT-qPCR) was “significant decrease” and the plasma stability [8] was “moderate”. The “self renewal of CSCs” value [9] was “significantly reduced”, the body weight (TNBC PDX tumors) was “did not affected” and the “proliferating cells (Ki-67) in PDX tumors” value (TNBC PDX tumors) was “fewer proliferating cells”. The “tumor progression (tumor volume)” value (TNBC PDX tumors) was “significantly reduced”, the pIC50 [10] was 7.30 to 8.00 and the “caspase 3/7 activity” value [11] was “significantly increased”. The “mutagenicity (Ames test)” value [12] was “non-mutagenic”, the plasma protein binding [13] was “high” and the “binding to LIF” value (Recombinant human LIF) was “binding to LIFR, but not LIF”. For the same compound, the Metabolic stability [14] was “moderate”, the “STAT3 activation by OSM and CNTF (phosphorylation)” value ([15]; BT-549, EC359 100 nM 1 h, then OSM or CNTF 10 ng, 10 min) was “reduced” and the “LIF activation of STAT3 (phosphorylation)” value ([15]; EC359 100 nM 1 h, then LIF 10 min, BT-549 and MDA-MB-231) was “substantially reduced”. For the same compound, the invasion potential [16] was “significantly reduced” and the “Annexin V positive cells” value [17] was “significantly increased”.
